Experimental data reported in ChEMBL document CHEMBL4706761, “Design and Implementation of Synthetic RNA Binders for the Inhibition of miR-21 Biogenesis” (ACS Med Chem Lett, 2021).

Tests used:
microRNA 21 [1] = assay: (§1) Selectivity index, ratio of Kd for 5'-FAM/3'-DAB-labeled UGUCGGGUAGCUUAUCAGACUGAUGUUGACUGUUGAAUCUCAUGGCAACACCAGUCGAUGGGCUGUCUGACA pre-miRNA-21 (unknown origin) in presence of double stranded 15-mer 5'-CGTTTTTATTTTTGC-3' DNA to Kd for 5'-FAM/3'-DAB-labeled UGUCGGGUAGCUUAUCAGACUGAUGUUGACUGUUGAAUCUCAUGGCAACACCAGUCGAUGGGCUGUCUGACA pre-miRNA-21 (unknown origin); type: nucleic-acid assay
microRNA 21 [2] = assay: Binding affinity to 5'-FAM/3'-DAB-labeled UGUCGGGUAGCUUAUCAGACUGAUGUUGACUGUUGAAUCUCAUGGCAACACCAGUCGAUGGGCUGUCUGACA pre-miRNA-21 (unknown origin) assessed as dissociation constant incubated for overnight by fluorescence based assay; type: nucleic-acid assay
microRNA 21 [3] = assay: Binding affinity to 5'-FAM/3'-DAB-labeled UGUCGGGUAGCUUAUCAGACUGAUGUUGACUGUUGAAUCUCAUGGCAACACCAGUCGAUGGGCUGUCUGACA pre-miRNA-21 (unknown origin) assessed as dissociation constant incubated for overnight in presence of double stranded 15-mer 5'-CGTTTTTATTTTTGC-3' DNA by fluorescence based assay; type: nucleic-acid assay
microRNA 21 [4] = assay: Inhibition of 5'-FAM/3'-DAB-labeled UGUCGGGUAGCUUAUCAGACUGAUGUUGACUGUUGAAUCUCAUGGCAACACCAGUCGAUGGGCUGUCUGACA pre-miRNA-21 (unknown origin) biogenesis incubated for 30 mins in presence of human recombinant dicer by FRET based assay; type: nucleic-acid assay
Outline: (§2)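 FRET cleavage assay on a 72-mer pre-miR-21 carrying 5′-fluorescein and 3′-dabcyl. Substrate is processed by recombinant Dicer, E. coli RNase III or MCF7 cell lysate across a range of ligand concentrations. Cleavage raises fluorescence. IC50 from duplicates over three independent experiments.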

microRNA 21 [5] = assay: as §1, with “tRNA” for “double stranded 15-mer 5'-CGTTTTTATTTTTGC-3' DNA”; type: nucleic-acid assay
microRNA 21 [6] = assay: Binding affinity to 5'-FAM/3'-DAB-labeled UGUCGGGUAGCUUAUCAGACUGAUGUUGACUGUUGAAUCUCAUGGCAACACCAGUCGAUGGGCUGUCUGACA pre-miRNA-21 (unknown origin) assessed as dissociation constant incubated for overnight in presence of Saccharomyces cerevisiae tRNA by fluorescence based assay; type: nucleic-acid assay
microRNA 21 [7] = assay: Binding affinity to 5'-FAM/3'-DAB-labeled UGUCGGGUAGCUUAUCAGACUGAUGUUGACUGUUGAAUCUCAUGGCAACACCAGUCGAUGGGCUGUCUGACA pre-miRNA-21 (unknown origin) assessed as pre-miRNA-21-compound complex formation by measuring Gibbs free energy; type: nucleic-acid assay
Outline: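 ΔG°T obtained from the fluorescence binding assay on 5′-FAM-pre-miR-21, run at several temperatures (278–308 K). Enthalpic (ΔH°) and entropic (−TΔS°) contributions are derived from these values.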

microRNA 21 [8] = assay: Inhibition of 5'-FAM/3'-DAB-labeled UGUCGGGUAGCUUAUCAGACUGAUGUUGACUGUUGAAUCUCAUGGCAACACCAGUCGAUGGGCUGUCUGACA pre-miRNA-21 (unknown origin) biogenesis preincubated for 30 mins followed by Escherichia coli RNase III addition and measured after 1 hr by fluorescence based assay; type: nucleic-acid assay; outline: as §2
microRNA 21 [9] = assay: Inhibition of 5'-FAM/3'-DAB-labeled UGUCGGGUAGCUUAUCAGACUGAUGUUGACUGUUGAAUCUCAUGGCAACACCAGUCGAUGGGCUGUCUGACA pre-miRNA-21 (unknown origin) biogenesis preincubated for 30 mins followed by MCF7 cell lysate addition and measured after 1 hr by fluorescence based assay; outline: as §2

Row | SMILES | Ratio (microRNA 21 [1]) | Kd (microRNA 21 [2]) | Kd (microRNA 21 [3]) | IC50 (microRNA 21 [4]) | Ratio (microRNA 21 [5]) | Kd (microRNA 21 [6]) | deltaG (microRNA 21 [7]) | IC50 (microRNA 21 [8]) | IC50 (microRNA 21 [9])
1 | Cc1ccc(C(=O)Nc2nc(-c3cccc(NC(=O)CCC(=O)N[C@@H](Cc4cn(C[C@H]5O[C@@H](O[C@@H]6[C@@H](O)[C@H](N)C[C@H](N)[C@H]6O[C@H]6O[C@H](CN)[C@@H](O)[C@H](O)[C@H]6N)[C@H](O)[C@@H]5O[C@H]5O[C@@H](CN)[C@@H](O)[C@H](O)[C@H]5N)nn4)C(=O)N[C@@H](C)C(N)=O)c3)cs2)cc1 | 2 | 0.128 µM | 0.261 µM | < 5 µM | 1.3 | 0.17 µM |  |  | 
2 | C[C@H](NC(=O)[C@H](Cc1cn(C[C@H]2O[C@@H](O[C@@H]3[C@@H](O)[C@H](N)C[C@H](N)[C@H]3O[C@H]3O[C@H](CN)[C@@H](O)[C@H](O)[C@H]3N)[C@H](O)[C@@H]2O[C@H]2O[C@@H](CN)[C@@H](O)[C@H](O)[C@H]2N)nn1)NC(=O)CCC(=O)NCCn1ccc(=O)[nH]c1=O)C(N)=O | 2.3 | 0.641 µM | 1.46 µM |  | 1.3 | 0.807 µM |  |  | 
3 | CC(=O)Nc1nc(-c2cccc(NC(=O)CCC(=O)N[C@@H](Cc3cn(C[C@H]4O[C@@H](O[C@@H]5[C@@H](O)[C@H](N)C[C@H](N)[C@H]5O[C@H]5O[C@H](CN)[C@@H](O)[C@H](O)[C@H]5N)[C@H](O)[C@@H]4O[C@H]4O[C@@H](CN)[C@@H](O)[C@H](O)[C@H]4N)nn3)C(=O)N[C@@H](Cc3c[nH]cn3)C(N)=O)c2)cs1 | 1.6 | 0.0503 µM | 0.0809 µM | < 5 µM | 1 | 0.0504 µM | -9.92 kcal/mol |  | 
4 | NC[C@@H]1O[C@H](O[C@H]2[C@@H](O)[C@H](O[C@@H]3[C@@H](O)[C@H](N)C[C@H](N)[C@H]3O[C@H]3O[C@H](CN)[C@@H](O)[C@H](O)[C@H]3N)O[C@@H]2CO)[C@H](N)[C@@H](O)[C@@H]1O [FRAMYCETIN] | 1.4 | 1.39 µM | 1.95 µM |  | 1 | 1.42 µM |  |  | 
5 | CC(=O)Nc1nc(-c2cccc(NC(=O)CCC(=O)N[C@@H](Cc3cn(C[C@H]4O[C@@H](O[C@@H]5[C@@H](O)[C@H](N)C[C@H](N)[C@H]5O[C@H]5O[C@H](CN)[C@@H](O)[C@H](O)[C@H]5N)[C@H](O)[C@@H]4O[C@H]4O[C@@H](CN)[C@@H](O)[C@H](O)[C@H]4N)nn3)C(=O)N[C@@H](C)C(N)=O)c2)cs1 | 1.4 | 0.133 µM | 0.187 µM |  | 1.1 | 0.151 µM |  |  | 
6 | Cc1ccc(C(=O)Nc2nc(-c3cccc(NC(=O)CCC(=O)N[C@@H](Cc4cn(C[C@H]5O[C@@H](O[C@@H]6[C@@H](O)[C@H](N)C[C@H](N)[C@H]6O[C@H]6O[C@H](CN)[C@@H](O)[C@H](O)[C@H]6N)[C@H](O)[C@@H]5O[C@H]5O[C@@H](CN)[C@@H](O)[C@H](O)[C@H]5N)nn4)C(=O)N[C@@H](CCCCN)C(N)=O)c3)cs2)cc1 | 2.5 | 0.348 µM | 0.877 µM |  | 1.2 | 0.405 µM |  |  | 
7 | CC(=O)Nc1nc(-c2cccc(NC(=O)CCC(=O)N[C@@H](Cc3cn(C[C@H]4O[C@@H](O[C@@H]5[C@@H](O)[C@H](N)C[C@H](N)[C@H]5O[C@H]5O[C@H](CN)[C@@H](O)[C@H](O)[C@H]5N)[C@H](O)[C@@H]4O[C@H]4O[C@@H](CN)[C@@H](O)[C@H](O)[C@H]4N)nn3)C(=O)N[C@@H](CCCCN)C(N)=O)c2)cs1 | 1.9 | 0.0507 µM | 0.0957 µM | < 5 µM | 1 | 0.051 µM | -9.92 kcal/mol |  | 
8 | NC[C@@H]1O[C@H](O[C@H]2[C@@H](O)[C@H](O[C@@H]3[C@@H](O)[C@H](N)C[C@H](N)[C@H]3O[C@H]3O[C@H](CN)[C@@H](O)[C@H](O)[C@H]3N)O[C@@H]2Cn2cc(CCC(=O)Nc3cccc(-c4csc(NC(=O)[C@@H](N)Cc5c[nH]cn5)n4)c3)nn2)[C@H](N)[C@@H](O)[C@@H]1O | 1.3 | 0.128 µM | 0.171 µM | < 5 µM | 1 | 0.134 µM |  | 1.26 µM | 3.1 µM
9 | Cc1ccc(C(=O)Nc2nc(-c3cccc(NC(=O)CCC(=O)N[C@@H](Cc4cn(C[C@H]5O[C@@H](O[C@@H]6[C@@H](O)[C@H](N)C[C@H](N)[C@H]6O[C@H]6O[C@H](CN)[C@@H](O)[C@H](O)[C@H]6N)[C@H](O)[C@@H]5O[C@H]5O[C@@H](CN)[C@@H](O)[C@H](O)[C@H]5N)nn4)C(=O)N[C@@H](Cc4c[nH]cn4)C(N)=O)c3)cs2)cc1 | 1.7 | 0.162 µM | 0.274 µM | < 5 µM | 1 | 0.168 µM |  |  | 
